Assay [1] concerns the target T1, wild type cytochrome bo3 (Escherichia coli, UniProt P0ABI8). Kind of assay: steady state ubiquinol-1 oxidase activity. Type of assay: biochemical, E. coli. Conditions: for pattern of inhibition: double-reciprocal plot vs ubiquinol-1.
Assay [2] has as its target T1, wild type cytochrome bo3. Put plainly: EPR of the semiquinone formed at the QH-site. As to conditions: excess (5-fold) of inhibitor. It counts as biochemical, E. coli. The procedure, abridged: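 Continuous-wave X-band EPR of wild-type enzyme purified in dodecylmaltoside, carrying bound ubiquinone-8 at the QH site. Enzyme was incubated with a 5-fold excess of test compound, at 50 μM enzyme in one series. Sample preparation followed earlier published methods.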

Assay [3] has as its target T1, wild type cytochrome bo3. Put plainly: HQNO binding monitored by fluorescence anisotropy. Further details: species or system E. coli. As to conditions: for pKd: read-out: Kd HQNO.
For assay [4], the target named is wild type cytochrome bo3 (no bound Q8) (Escherichia coli, UniProt P0ABI8). Put plainly: HQNO binding monitored by fluorescence anisotropy. Also on record: species or system E. coli. Conditions: read-out: Kd HQNO. The procedure, abridged: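 Quinone-free enzyme was made by diluting ≥50-fold into 50 mM K2HPO4, 0.1% Triton X-100, pH 8.3, and binding to Ni-NTA for several hours at 4 °C. It was washed into dodecylmaltoside, eluted with 100 mM imidazole and dialysed. Enzyme was titrated into pH 8.3 dodecylmaltoside buffer holding fixed 1 μM test compound. Anisotropy was read at ex 341/em 480 nm against a ligand-free control, and fit with an independent-sites model.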

Assay [5] addresses T2, cytochrome bo3 D188A (Escherichia coli, UniProt P0ABI8, D188A). Put plainly: HQNO binding monitored by fluorescence anisotropy. Also on record: species or system E. coli. Conditions: read-out: Kd HQNO.
The target in assay [6] is T3, cytochrome bo3 D188N (Escherichia coli, UniProt P0ABI8, D188N). Kind of assay: HQNO binding monitored by fluorescence anisotropy. Further details: species or system E. coli. Conditions: read-out: Kd HQNO.
The target of assay [7] is T4, cytochrome bo3 R257Q (Escherichia coli, UniProt P0ABI8, R257Q). Kind of assay: HQNO binding monitored by fluorescence anisotropy. Further details: species or system E. coli. As to conditions: read-out: Kd HQNO.
In assay [8] the target is cytochrome bo3 W^II136A (Escherichia coli, UniProt P0ABI8). Put plainly: HQNO binding monitored by fluorescence anisotropy. Further details: species or system E. coli. Conditions: read-out: Kd HQNO.
Assay [9] deals with cytochrome bo3 H98S (Escherichia coli, UniProt P0ABI8, H98S). Kind of assay: HQNO binding monitored by fluorescence anisotropy. Further details: species or system E. coli. As to conditions: read-out: Kd HQNO.
The target of assay [10] is T2, cytochrome bo3 D188A. Put plainly: steady state ubiquinol-1 oxidase activity. Type of assay: biochemical, E. coli. Conditions: read-out: KM UQ1H2.
For assay [11], the target named is T3, cytochrome bo3 D188N. Put plainly: steady state ubiquinol-1 oxidase activity. It counts as biochemical, E. coli. As to conditions: read-out: KM UQ1H2.
In assay [12] the target is T4, cytochrome bo3 R257Q. Kind of assay: steady state ubiquinol-1 oxidase activity. As to conditions: read-out: KM UQ1H2. Type of assay: biochemical, E. coli.
The target in assay [13] is cytochrome bo3 W^II136A (Escherichia coli, UniProt P0ABI8+P0ABJ1, W136A). Put plainly: steady state ubiquinol-1 oxidase activity. Type of assay: biochemical, E. coli. Conditions: read-out: KM UQ1H2.

The values below come from paper PMC2922442 (Biochimica et biophysica acta, 2010).

pKd, pKi: −log10 of the molar value. Several values for one entry are separate records, joined by “and”; a condition that tells them apart may be missing. Equal values may be shown once. Read-outs that look alike come from different tables or passages of the source.

T1 sequence (P0ABJ1 25-315): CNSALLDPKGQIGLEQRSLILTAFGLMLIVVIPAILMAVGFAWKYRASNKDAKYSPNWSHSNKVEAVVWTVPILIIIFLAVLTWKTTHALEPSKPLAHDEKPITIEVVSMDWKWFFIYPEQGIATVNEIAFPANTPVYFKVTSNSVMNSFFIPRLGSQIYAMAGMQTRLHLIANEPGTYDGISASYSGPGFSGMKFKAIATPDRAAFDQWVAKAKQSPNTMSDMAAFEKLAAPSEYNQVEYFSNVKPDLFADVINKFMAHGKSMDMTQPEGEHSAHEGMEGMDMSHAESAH
T1 sequence (P0ABJ3 whole entry, further chain): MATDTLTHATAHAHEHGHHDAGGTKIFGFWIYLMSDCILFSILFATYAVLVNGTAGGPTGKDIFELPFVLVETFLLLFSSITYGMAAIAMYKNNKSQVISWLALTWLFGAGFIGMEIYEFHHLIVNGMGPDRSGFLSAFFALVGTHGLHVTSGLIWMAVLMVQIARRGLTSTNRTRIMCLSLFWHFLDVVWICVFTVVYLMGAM
T1 sequence (P0ABJ6 whole entry, further chain): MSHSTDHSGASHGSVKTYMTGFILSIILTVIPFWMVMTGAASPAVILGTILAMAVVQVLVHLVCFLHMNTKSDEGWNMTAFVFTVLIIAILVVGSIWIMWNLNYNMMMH
T1 sequence (P0ABI8 whole entry): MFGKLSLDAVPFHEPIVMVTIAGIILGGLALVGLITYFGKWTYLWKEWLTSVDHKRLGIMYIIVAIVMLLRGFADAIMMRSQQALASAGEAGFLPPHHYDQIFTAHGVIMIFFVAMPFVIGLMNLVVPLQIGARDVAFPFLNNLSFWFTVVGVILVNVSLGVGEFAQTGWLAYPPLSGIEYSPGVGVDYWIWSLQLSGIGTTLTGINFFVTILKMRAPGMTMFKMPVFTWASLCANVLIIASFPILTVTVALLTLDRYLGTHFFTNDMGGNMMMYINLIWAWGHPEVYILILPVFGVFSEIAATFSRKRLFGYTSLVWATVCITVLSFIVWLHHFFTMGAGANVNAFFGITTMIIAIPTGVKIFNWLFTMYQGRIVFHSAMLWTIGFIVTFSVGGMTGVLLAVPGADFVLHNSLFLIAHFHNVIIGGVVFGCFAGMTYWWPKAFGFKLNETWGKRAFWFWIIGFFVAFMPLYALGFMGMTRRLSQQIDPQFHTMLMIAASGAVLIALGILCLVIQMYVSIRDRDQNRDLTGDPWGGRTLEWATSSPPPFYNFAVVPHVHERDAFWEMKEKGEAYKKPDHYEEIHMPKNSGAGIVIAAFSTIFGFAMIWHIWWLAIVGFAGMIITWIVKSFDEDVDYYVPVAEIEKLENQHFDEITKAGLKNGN
T4 sequence (P0ABJ1 25-315): as the sequence (P0ABJ1 25-315) above
T4 sequence (P0ABI8 whole entry R257Q): as the sequence (P0ABI8 whole entry) above, with R257Q counted along it
T4 sequence (P0ABJ3 whole entry, further chain): as the sequence (P0ABJ3 whole entry, further chain) above
T4 sequence (P0ABJ6 whole entry, further chain): as the sequence (P0ABJ6 whole entry, further chain) above
T2 sequence (P0ABI8 whole entry D188A): as the sequence (P0ABI8 whole entry) above, with D188A counted along it
T2 sequence (P0ABJ6 whole entry, further chain): as the sequence (P0ABJ6 whole entry, further chain) above
T2 sequence (P0ABJ3 whole entry, stated change not applied, further chain): as the sequence (P0ABJ3 whole entry, further chain) above
T2 sequence (P0ABJ1 25-315, further chain): as the sequence (P0ABJ1 25-315) above
T3 sequence (P0ABI8 whole entry D188N): as the sequence (P0ABI8 whole entry) above, with D188N counted along it
T3 sequence (P0ABJ3 whole entry, stated change not applied, further chain): as the sequence (P0ABJ3 whole entry, further chain) above
T3 sequence (P0ABJ6 whole entry, further chain): as the sequence (P0ABJ6 whole entry, further chain) above
T3 sequence (P0ABJ1 25-315, further chain): as the sequence (P0ABJ1 25-315) above
Chain of cytochrome bo3 W^II136A (Escherichia coli, UniProt P0ABI8) (P0ABJ6 whole entry): as the sequence (P0ABJ6 whole entry, further chain) above
Chain of cytochrome bo3 W^II136A (Escherichia coli, UniProt P0ABI8) (P0ABJ3 whole entry, further chain): as the sequence (P0ABJ3 whole entry, further chain) above
Chain of cytochrome bo3 W^II136A (Escherichia coli, UniProt P0ABI8) (P0ABI8 whole entry): as the sequence (P0ABI8 whole entry) above
Chain of cytochrome bo3 W^II136A (Escherichia coli, UniProt P0ABI8) (P0ABJ1 25-315 W136A, further chain): as the sequence (P0ABJ1 25-315) above, with W112A counted along it
Chain of cytochrome bo3 H98S (P0ABI8 whole entry H98S): as the sequence (P0ABI8 whole entry) above, with H98S counted along it
Chain of cytochrome bo3 H98S (P0ABJ3 whole entry, further chain): as the sequence (P0ABJ3 whole entry, further chain) above
Chain of cytochrome bo3 H98S (P0ABJ6 whole entry, further chain): as the sequence (P0ABJ6 whole entry, further chain) above
Chain of cytochrome bo3 H98S (P0ABJ1 25-315, further chain): as the sequence (P0ABJ1 25-315) above
Chain of cytochrome bo3 W^II136A (Escherichia coli, UniProt P0ABI8+P0ABJ1, W136A) (P0ABI8 whole entry): as the sequence (P0ABI8 whole entry) above
Chain of cytochrome bo3 W^II136A (Escherichia coli, UniProt P0ABI8+P0ABJ1, W136A) (P0ABJ6 whole entry, further chain): as the sequence (P0ABJ6 whole entry, further chain) above
Chain of cytochrome bo3 W^II136A (Escherichia coli, UniProt P0ABI8+P0ABJ1, W136A) (P0ABJ1 25-315 W136A): as the sequence (P0ABJ1 25-315) above, with W112A counted along it
Chain of cytochrome bo3 W^II136A (Escherichia coli, UniProt P0ABI8+P0ABJ1, W136A) (P0ABJ3 whole entry, further chain): as the sequence (P0ABJ3 whole entry, further chain) above
Chain of wild type cytochrome bo3 (no bound Q8) (P0ABJ3 whole entry): as the sequence (P0ABJ3 whole entry, further chain) above
Chain of wild type cytochrome bo3 (no bound Q8) (P0ABJ1 25-315, further chain): as the sequence (P0ABJ1 25-315) above
Chain of wild type cytochrome bo3 (no bound Q8) (P0ABI8 whole entry): as the sequence (P0ABI8 whole entry) above
Chain of wild type cytochrome bo3 (no bound Q8) (P0ABJ6 whole entry, further chain): as the sequence (P0ABJ6 whole entry, further chain) above

With `CCCCCCCCCCc1c(C)c(=O)c2ccccc2n1O` [AC1-10, aurachin C1-10], the pattern of inhibition entry in assay [1] is reported as “competitive”. The “effect on formation of the semiquinone at the QH-site (EPR signal)” value in assay [2] is listed as “prevents formation of the semiquinone EPR signal”.
As for `CCCCCCCc1cc(=O)c2ccccc2n1O` [HQNO], the pattern of inhibition entry in assay [1] was “noncompetitive”. In [1] (read-out: Ki, inhibition of ubiquinol-1 oxidase activity by HQNO, coupled assay, enzyme with ubiquinone-8 bound to the QH site), the pKi is 6.13. Further, the negative-log Kd (pKd) was 5.39 in [3] (wild type + 300 μM Q1); 5.17 in assay [3] (wild type + 1500 μM Q1); 5.40 in assay [3] (wild type, one equivalent of ubiquinone-8 bound, 1 μM HQNO, pH 8.3); 5.24 in assay [4]; 5.30 in assay [5]; 5.40 in assay [6]. In addition, the pKd in assay [7] was 5.40; in [8], 5.39; in assay [9] it was 5.44. Moreover, the “number of HQNO binding sites (best fit, independent sites model)” value in assay [3] (wild type with ubiquinone-8 bound) is 1.1 and 1. The “effect on formation of the semiquinone at the QH-site (EPR signal)” value in assay [2] is given as “prevents formation of the semiquinone”.
With `COc1c(O)c(C)c(CC=C(C)C)c(O)c1OC` [UQ1H2, ubiquinol-1], the Km in [1] (read-out: KM UQ1H2, wild type) worked out at 53 µM; in assay [10], 56 µM; in [11] it was 52 µM; in [12], 60 µM; in [13] it was 63 µM.
